Experiments:
Format in all cases: toxicity, cell-based
Fibroblast [1] = experiment: Multiplex assay against human fibroblast
In short: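 Imaging took place on a CQ1 microscope at 37°C and 5% CO2 once compound had been added to live cells stained at seeding with Hoechst33342, BioTracker Green Microtubule Cytoskeleton Dye, MitoTracker Red and Annexin V Alexa Fluor 680. CellPathfinder machine-learning gating classed cells as Hoechst high-intensity objects or normal cells, classed normal cells as having healthy, pyknosed or fragmented nuclei, and classed pyknosed cells as mitotic or apoptotic. Tubulin, mitochondrial-mass and membrane-permeability phenotypes are per cents of the healthy-nucleus cells.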

Fibroblast [2] = experiment: Incucyte cell viability with human fibroblast; details: 10 µM, compound concentration 10 uM; note: filed as whole numbers so only -1 and 0 and 1 occur
U2OS = experiment: Incucyte cell viability with U2OS; details: human, 10 µM, compound concentration 10 uM; note: filed as whole numbers so only -1 and 0 and 1 occur
HEK-293T = experiment: Incucyte cell viability with HEK293T; details: human, 10 µM, compound concentration 10 uM; note: filed as whole numbers so only -1 and 0 and 1 occur
[3] = 12 h, 1 µM, compound concentration 1 uM, replicate 1
[4] = 12 h, 1 µM, compound concentration 1 uM, replicate 2
[5] = 12 h, 10 µM, compound concentration 10 uM, replicate 1
[6] = 12 h, 10 µM, compound concentration 10 uM, replicate 2
[7] = 24 h, 1 µM, compound concentration 1 uM, replicate 1
[8] = 24 h, 1 µM, compound concentration 1 uM, replicate 2
[9] = 24 h, 10 µM, compound concentration 10 uM, replicate 1
[10] = 24 h, 10 µM, compound concentration 10 uM, replicate 2
[11] = 48 h, 1 µM, compound concentration 1 uM, replicate 1
[12] = 48 h, 1 µM, compound concentration 1 uM, replicate 2
[13] = 48 h, 10 µM, compound concentration 10 uM, replicate 1
[14] = 48 h, 10 µM, compound concentration 10 uM, replicate 2
[15] = 0 h, replicate number 1, timepoint 0 hours
[16] = 6 h, replicate number 1, timepoint 6 hours
[17] = 12 h, replicate number 1, timepoint 12 hours
[18] = 18 h, replicate number 1, timepoint 18 hours
[19] = 24 h, replicate number 1, timepoint 24 hours

Structure (SMILES): CCCn1c(=O)c2[nH]c(C34CC5CC(CC3C5)C4)nc2n(CCC)c1=O [ROLOFYLLINE]
- Population Apoptotic (%) (Fibroblast [1]; [3]): 67%
- Population Fragmented Nuclei (%) (Fibroblast [1]; [3]): 13%
- Population Healthy Nuclei (%) (Fibroblast [1]; [3]): 55%
- Population Hoechst High Intensity Objects (%) (Fibroblast [1]; [3]): 9%
- Population Membrane Permeable-Phenotype (%) (Fibroblast [1]; [3]): 24%
- Population Mitochondria Different-Phenotype (%) (Fibroblast [1]; [3]): 10%
- Population Mitotic Cells (%) (Fibroblast [1]; [3]): 32%
- Population Normal (%) (Fibroblast [1]; [3]): 90%
- Population Pyknosed Nuclei (%) (Fibroblast [1]; [3]): 31%
- Population Tubulin-Different-Phenotype (%) (Fibroblast [1]; [3]): 63%
- Total Cell Count (Fibroblast [1]; [3]): 98
- Population Apoptotic (%) (Fibroblast [1]; [4]): 71%
- Population Fragmented Nuclei (%) (Fibroblast [1]; [4]): 4%
- Population Healthy Nuclei (%) (Fibroblast [1]; [4]): 88%
- Population Hoechst High Intensity Objects (%) (Fibroblast [1]; [4]): 3%
- Population Membrane Permeable-Phenotype (%) (Fibroblast [1]; [4]): 12%
- Population Mitochondria Different-Phenotype (%) (Fibroblast [1]; [4]): 15%
- Population Mitotic Cells (%) (Fibroblast [1]; [4]): 28%
- Population Normal (%) (Fibroblast [1]; [4]): 96%
- Population Pyknosed Nuclei (%) (Fibroblast [1]; [4]): 7%
- Population Tubulin-Different-Phenotype (%) (Fibroblast [1]; [4]): 20%
- Total Cell Count (Fibroblast [1]; [4]): 81
- Population Apoptotic (%) (Fibroblast [1]; [5]): 46%
- Population Fragmented Nuclei (%) (Fibroblast [1]; [5]): 13%
- Population Healthy Nuclei (%) (Fibroblast [1]; [5]): 42%
- Population Hoechst High Intensity Objects (%) (Fibroblast [1]; [5]): 13%
- Population Membrane Permeable-Phenotype (%) (Fibroblast [1]; [5]): 23%
- Population Mitochondria Different-Phenotype (%) (Fibroblast [1]; [5]): 37%
- Population Mitotic Cells (%) (Fibroblast [1]; [5]): 53%
- Population Normal (%) (Fibroblast [1]; [5]): 86%
- Population Pyknosed Nuclei (%) (Fibroblast [1]; [5]): 43%
- Population Tubulin-Different-Phenotype (%) (Fibroblast [1]; [5]): 88%
- Total Cell Count (Fibroblast [1]; [5]): 137
- Population Apoptotic (%) (Fibroblast [1]; [6]): 55%
- Population Healthy Nuclei (%) (Fibroblast [1]; [6]): 74%
- Population Hoechst High Intensity Objects (%) (Fibroblast [1]; [6]): 3%
- Population Membrane Permeable-Phenotype (%) (Fibroblast [1]; [6]): 46%
- Population Mitochondria Different-Phenotype (%) (Fibroblast [1]; [6]): 73%
- Population Mitotic Cells (%) (Fibroblast [1]; [6]): 44%
- Population Normal (%) (Fibroblast [1]; [6]): 96%
- Population Pyknosed Nuclei (%) (Fibroblast [1]; [6]): 12%
- Population Tubulin-Different-Phenotype (%) (Fibroblast [1]; [6]): 100%
- Total Cell Count (Fibroblast [1]; [6]): 99
- Population Apoptotic (%) (Fibroblast [1]; [7]): 31%
- Population Fragmented Nuclei (%) (Fibroblast [1]; [7]): 20%
- Population Healthy Nuclei (%) (Fibroblast [1]; [7]): 56%
- Population Hoechst High Intensity Objects (%) (Fibroblast [1]; [7]): 13%
- Population Membrane Permeable-Phenotype (%) (Fibroblast [1]; [7]): 39%
- Population Mitochondria Different-Phenotype (%) (Fibroblast [1]; [7]): 9%
- Population Mitotic Cells (%) (Fibroblast [1]; [7]): 68%
- Population Normal (%) (Fibroblast [1]; [7]): 86%
- Population Pyknosed Nuclei (%) (Fibroblast [1]; [7]): 23%
- Population Tubulin-Different-Phenotype (%) (Fibroblast [1]; [7]): 73%
- Total Cell Count (Fibroblast [1]; [7]): 109
- Population Apoptotic (%) (Fibroblast [1]; [8]): 40%
- Population Fragmented Nuclei (%) (Fibroblast [1]; [8]): 7%
- Population Healthy Nuclei (%) (Fibroblast [1]; [8]): 88%
- Population Hoechst High Intensity Objects (%) (Fibroblast [1]; [8]): 5%
- Population Membrane Permeable-Phenotype (%) (Fibroblast [1]; [8]): 6%
- Population Mitochondria Different-Phenotype (%) (Fibroblast [1]; [8]): 11%
- Population Mitotic Cells (%) (Fibroblast [1]; [8]): 60%
- Population Normal (%) (Fibroblast [1]; [8]): 94%
- Population Pyknosed Nuclei (%) (Fibroblast [1]; [8]): 4%
- Population Tubulin-Different-Phenotype (%) (Fibroblast [1]; [8]): 15%
- Total Cell Count (Fibroblast [1]; [8]): 83
- Population Apoptotic (%) (Fibroblast [1]; [9]): 36%
- Population Fragmented Nuclei (%) (Fibroblast [1]; [9]): 17%
- Population Healthy Nuclei (%) (Fibroblast [1]; [9]): 43%
- Population Hoechst High Intensity Objects (%) (Fibroblast [1]; [9]): 13%
- Population Membrane Permeable-Phenotype (%) (Fibroblast [1]; [9]): 31%
- Population Mitochondria Different-Phenotype (%) (Fibroblast [1]; [9]): 39%
- Population Mitotic Cells (%) (Fibroblast [1]; [9]): 63%
- Population Normal (%) (Fibroblast [1]; [9]): 86%
- Population Pyknosed Nuclei (%) (Fibroblast [1]; [9]): 39%
- Population Tubulin-Different-Phenotype (%) (Fibroblast [1]; [9]): 87%
- Total Cell Count (Fibroblast [1]; [9]): 128
- Population Apoptotic (%) (Fibroblast [1]; [10]): 56%
- Population Fragmented Nuclei (%) (Fibroblast [1]; [10]): 9%
- Population Healthy Nuclei (%) (Fibroblast [1]; [10]): 58%
- Population Hoechst High Intensity Objects (%) (Fibroblast [1]; [10]): 5%
- Population Membrane Permeable-Phenotype (%) (Fibroblast [1]; [10]): 41%
- Population Mitochondria Different-Phenotype (%) (Fibroblast [1]; [10]): 81%
- Population Mitotic Cells (%) (Fibroblast [1]; [10]): 43%
- Population Normal (%) (Fibroblast [1]; [10]): 94%
- Population Pyknosed Nuclei (%) (Fibroblast [1]; [10]): 31%
- Population Tubulin-Different-Phenotype (%) (Fibroblast [1]; [10]): 100%
- Total Cell Count (Fibroblast [1]; [10]): 120
- Population Apoptotic (%) (Fibroblast [1]; [11]): 31%
- Population Fragmented Nuclei (%) (Fibroblast [1]; [11]): 28%
- Population Healthy Nuclei (%) (Fibroblast [1]; [11]): 55%
- Population Hoechst High Intensity Objects (%) (Fibroblast [1]; [11]): 14%
- Population Membrane Permeable-Phenotype (%) (Fibroblast [1]; [11]): 23%
- Population Mitochondria Different-Phenotype (%) (Fibroblast [1]; [11]): 3%
- Population Mitotic Cells (%) (Fibroblast [1]; [11]): 68%
- Population Normal (%) (Fibroblast [1]; [11]): 85%
- Population Pyknosed Nuclei (%) (Fibroblast [1]; [11]): 15%
- Population Tubulin-Different-Phenotype (%) (Fibroblast [1]; [11]): 58%
- Total Cell Count (Fibroblast [1]; [11]): 118
- Population Apoptotic (%) (Fibroblast [1]; [12]): 0%
- Population Fragmented Nuclei (%) (Fibroblast [1]; [12]): 25%
- Population Healthy Nuclei (%) (Fibroblast [1]; [12]): 73%
- Population Hoechst High Intensity Objects (%) (Fibroblast [1]; [12]): 13%
- Population Membrane Permeable-Phenotype (%) (Fibroblast [1]; [12]): 34%
- Population Mitochondria Different-Phenotype (%) (Fibroblast [1]; [12]): 5%
- Population Mitotic Cells (%) (Fibroblast [1]; [12]): 100%
- Population Normal (%) (Fibroblast [1]; [12]): 86%
- Population Pyknosed Nuclei (%) (Fibroblast [1]; [12]): 1%
- Population Tubulin-Different-Phenotype (%) (Fibroblast [1]; [12]): 70%
- Total Cell Count (Fibroblast [1]; [12]): 87
- Population Apoptotic (%) (Fibroblast [1]; [13]): 62%
- Population Fragmented Nuclei (%) (Fibroblast [1]; [13]): 31%
- Population Healthy Nuclei (%) (Fibroblast [1]; [13]): 46%
- Population Hoechst High Intensity Objects (%) (Fibroblast [1]; [13]): 17%
- Population Membrane Permeable-Phenotype (%) (Fibroblast [1]; [13]): 26%
- Population Mitochondria Different-Phenotype (%) (Fibroblast [1]; [13]): 51%
- Population Mitotic Cells (%) (Fibroblast [1]; [13]): 37%
- Population Normal (%) (Fibroblast [1]; [13]): 82%
- Population Pyknosed Nuclei (%) (Fibroblast [1]; [13]): 21%
- Population Tubulin-Different-Phenotype (%) (Fibroblast [1]; [13]): 86%
- Total Cell Count (Fibroblast [1]; [13]): 134
- Population Apoptotic (%) (Fibroblast [1]; [14]): 50%
- Population Fragmented Nuclei (%) (Fibroblast [1]; [14]): 37%
- Population Healthy Nuclei (%) (Fibroblast [1]; [14]): 57%
- Population Hoechst High Intensity Objects (%) (Fibroblast [1]; [14]): 50%
- Population Membrane Permeable-Phenotype (%) (Fibroblast [1]; [14]): 21%
- Population Mitochondria Different-Phenotype (%) (Fibroblast [1]; [14]): 34%
- Population Mitotic Cells (%) (Fibroblast [1]; [14]): 50%
- Population Normal (%) (Fibroblast [1]; [14]): 50%
- Population Pyknosed Nuclei (%) (Fibroblast [1]; [14]): 5%
- Population Tubulin-Different-Phenotype (%) (Fibroblast [1]; [14]): 82%
- Total Cell Count (Fibroblast [1]; [14]): 160
- Growth Rate (Fibroblast [2]; [15]): 0
- Growth Rate (Fibroblast [2]; [16]): 0
- Growth Rate (Fibroblast [2]; [17]): 0
- Growth Rate (Fibroblast [2]; [18]): 0
- Growth Rate (Fibroblast [2]; [19]): 0
- Growth Rate (U2OS; [15]): 1
- Growth Rate (U2OS; 0 h, replicate number 2, timepoint 0 hours): 0
- Growth Rate (U2OS; 6 h, replicate number 2, timepoint 6 hours): 1
- Growth Rate (U2OS; [17]): 1
- Growth Rate (U2OS; [18]): 1
- Growth Rate (U2OS; [19]): 1
- Growth Rate (HEK-293T; [15]): 0
- Growth Rate (HEK-293T; [16]): 0
- Growth Rate (HEK-293T; [17]): 0
- Growth Rate (HEK-293T; [18]): 0
- Growth Rate (HEK-293T; [19]): 0

Source: ChEMBL document CHEMBL4689842, “EUbOPEN Chemogenomics Library wave 1” (2021)
